Experimental data as given in ChEMBL document CHEMBL1817572, “New, potent, selective, and short-acting peptidic V1a receptor agonists” (J Med Chem, 2011).
Bridge positions count the residues as written; N and C are the ends. Square brackets hold non-standard residues; d marks the D form. Peptide text beside a SMILES is read from it. * marks the point of attachment. Ala(2-furyl) = N[C@@H](Cc1ccco1)C(=O)O; Ala(cPent) = N[C@@H](CC1CCCC1)C(=O)O; Orn(iPr) = CC(C)NCCC[C@H](N)C(=O)O; 2Thi = N[C@@H](Cc1cccs1)C(=O)O; Cha = N[C@@H](CC1CCCCC1)C(=O)O; Orn = NCCC[C@H](N)C(=O)O; Dab = NCC[C@H](N)C(=O)O; Ac4c = NC1(C(=O)O)CCC1; NHiBu = CC(C)CN*

Experiments:
Vasopressin V1b receptor = molecular target: T1, Vasopressin V1b receptor (Homo sapiens, UniProt P47901); experiment: Agonist activity at recombinant human vasopressin V1b receptor expressed in Flp-In-293 cells by luciferase reporter gene assay; type: functional, cell-based; conditions: read-out: EC50
T1 sequence (P47901 whole entry): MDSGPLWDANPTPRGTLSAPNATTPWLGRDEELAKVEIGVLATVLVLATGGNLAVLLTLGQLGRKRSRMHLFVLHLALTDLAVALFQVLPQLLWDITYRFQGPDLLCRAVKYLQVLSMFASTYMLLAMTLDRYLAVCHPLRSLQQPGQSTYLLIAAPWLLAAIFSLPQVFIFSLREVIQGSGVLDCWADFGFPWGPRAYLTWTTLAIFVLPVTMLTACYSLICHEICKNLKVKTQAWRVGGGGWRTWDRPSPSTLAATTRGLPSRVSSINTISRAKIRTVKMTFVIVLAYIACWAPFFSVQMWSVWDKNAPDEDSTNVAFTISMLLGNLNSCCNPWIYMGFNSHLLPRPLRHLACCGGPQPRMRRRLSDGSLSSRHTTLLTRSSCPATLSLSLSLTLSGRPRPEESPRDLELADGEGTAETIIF
How it was run: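 Reporter gene assays in HEK293 cells transiently cotransfected with V1a (human or rat) or human V2 receptor vector plus NFAT-luciferase (V1a) or CRE-luciferase (V2) reporter; V1b in Flp-In-293 stably expressing receptor, OT in CHO-K1 stably expressing receptor, both transiently transfected with NFAT-luciferase. Two days post-transfection, peptides added for 5 h at 37 °C, lysis with luciferin, luminescence read.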

Vasopressin V1a receptor [1] = molecular target: Vasopressin V1a receptor (Rattus norvegicus, UniProt P30560); experiment: Agonist activity at recombinant rat vasopressin V1a receptor expressed in HEK293 cells by luciferase reporter gene assay; type: functional, cell-based
Vasopressin V1a receptor [2] = molecular target: Vasopressin V1a receptor (Homo sapiens, UniProt P37288); experiment: Agonist activity at recombinant human vasopressin V1a receptor expressed in HEK293 cells by luciferase reporter gene assay; type: functional, cell-based; conditions: read-out: EC50
Vasopressin V2 receptor [3] = molecular target: T2, Vasopressin V2 receptor (Homo sapiens, UniProt P30518); experiment: Agonist activity at recombinant human vasopressin V2 receptor expressed in HEK293 cells by luciferase reporter gene assay; type: functional, cell-based
Oxytocin receptor = molecular target: T3, Oxytocin receptor (Homo sapiens, UniProt P30559); experiment: Agonist activity at human OT receptor expressed in CHO-K1 cells by luciferase reporter gene assay; type: functional, cell-based
T3 sequence (P30559 whole entry): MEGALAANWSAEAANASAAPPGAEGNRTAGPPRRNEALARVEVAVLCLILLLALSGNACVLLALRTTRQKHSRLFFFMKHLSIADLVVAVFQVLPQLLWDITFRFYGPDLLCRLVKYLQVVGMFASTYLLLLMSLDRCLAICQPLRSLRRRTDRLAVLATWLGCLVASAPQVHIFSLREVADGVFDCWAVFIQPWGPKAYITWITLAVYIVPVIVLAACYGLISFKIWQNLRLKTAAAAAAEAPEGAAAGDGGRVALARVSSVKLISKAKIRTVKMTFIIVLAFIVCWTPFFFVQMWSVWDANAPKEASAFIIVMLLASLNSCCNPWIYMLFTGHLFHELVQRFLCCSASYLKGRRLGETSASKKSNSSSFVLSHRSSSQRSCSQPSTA

Homo sapiens [4] = organism: Homo sapiens; experiment: Selectivity ratio of EC50 for human oxytocin receptor to EC50 for human vasopressin V1a receptor
Homo sapiens [5] = organism: Homo sapiens; experiment: Selectivity ratio of EC50 for human vasopressin V1b receptor to EC50 for human vasopressin V1a receptor
[6] = molecular target: Vasopressin V1a/V2 (Homo sapiens) (UniProt P30518+P37288); experiment: Selectivity ratio of EC50 for human vasopressin V2 receptor to EC50 for human vasopressin V1a receptor
Vasopressin V2 receptor [7] = molecular target: T2, Vasopressin V2 receptor; experiment: Partial agonist activity at recombinant human vasopressin V2 receptor expressed in HEK293 cells by luciferase reporter gene assay; type: functional, cell-based
How it was run: (§1)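 Same luciferase reporter systems (OT in stable CHO-K1, V1b in stable Flp-In-293, each with transient NFAT-luciferase; V1a in HEK293 with NFAT-luciferase, V2 in HEK293 with CRE-luciferase). Peptides added for 5 h at 37 °C two days post-transfection, luminescence read. Partial agonism means efficacy <70%.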

[8] = molecular target: T4, Oxytocin receptor (Homo sapiens) (UniProt P30559); experiment: Partial agonist activity at human OT receptor expressed in CHO-K1 cells by luciferase reporter gene assay; type: functional, cell-based; how it was run: as §1
T4 sequence (whole entry): T3 sequence (P30559 whole entry)

T2 sequence (P30518 whole entry): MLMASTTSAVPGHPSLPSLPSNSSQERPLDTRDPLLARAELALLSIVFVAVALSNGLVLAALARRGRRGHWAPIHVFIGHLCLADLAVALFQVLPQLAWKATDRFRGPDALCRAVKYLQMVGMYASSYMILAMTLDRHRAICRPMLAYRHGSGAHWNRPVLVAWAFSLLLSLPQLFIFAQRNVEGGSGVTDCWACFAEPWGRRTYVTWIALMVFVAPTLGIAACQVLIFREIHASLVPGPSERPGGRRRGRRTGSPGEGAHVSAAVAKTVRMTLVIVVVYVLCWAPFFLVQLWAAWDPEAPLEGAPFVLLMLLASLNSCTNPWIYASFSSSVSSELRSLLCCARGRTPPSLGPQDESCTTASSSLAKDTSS
Vasopressin V1a/V2 (Homo sapiens), sequence (P30518 whole entry, looked up): as the sequence (P30518 whole entry) above
Vasopressin V1a/V2 (Homo sapiens), sequence (P37288 whole entry, looked up): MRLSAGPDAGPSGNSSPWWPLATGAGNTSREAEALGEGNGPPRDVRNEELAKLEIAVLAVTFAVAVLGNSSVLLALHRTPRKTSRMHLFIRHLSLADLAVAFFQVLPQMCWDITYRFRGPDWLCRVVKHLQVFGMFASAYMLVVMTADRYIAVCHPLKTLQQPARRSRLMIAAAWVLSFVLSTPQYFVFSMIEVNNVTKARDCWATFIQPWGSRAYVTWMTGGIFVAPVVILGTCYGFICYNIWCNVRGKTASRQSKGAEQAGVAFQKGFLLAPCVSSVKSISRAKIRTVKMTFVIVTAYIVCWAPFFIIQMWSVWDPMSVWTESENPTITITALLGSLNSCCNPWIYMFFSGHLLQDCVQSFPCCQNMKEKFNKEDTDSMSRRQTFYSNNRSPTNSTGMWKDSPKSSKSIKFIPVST
Vasopressin V1a receptor (Rattus norvegicus, UniProt P30560), sequence (P30560 whole entry): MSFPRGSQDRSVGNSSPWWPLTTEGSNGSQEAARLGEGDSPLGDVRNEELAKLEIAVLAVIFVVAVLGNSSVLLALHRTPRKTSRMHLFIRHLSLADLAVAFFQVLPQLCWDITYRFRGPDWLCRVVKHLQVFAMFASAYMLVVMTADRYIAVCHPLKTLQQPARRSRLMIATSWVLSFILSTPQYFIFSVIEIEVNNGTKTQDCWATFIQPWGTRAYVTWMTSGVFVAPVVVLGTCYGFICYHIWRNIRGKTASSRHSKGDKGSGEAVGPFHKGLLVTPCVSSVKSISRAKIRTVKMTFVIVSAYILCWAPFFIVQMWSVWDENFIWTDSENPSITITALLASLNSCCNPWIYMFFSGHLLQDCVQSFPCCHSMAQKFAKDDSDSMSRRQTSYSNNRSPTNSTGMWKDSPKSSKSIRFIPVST
Vasopressin V1a receptor (Homo sapiens, UniProt P37288), sequence (P37288 whole entry): as the sequence (P37288 whole entry, looked up) above

Compound	EC50 (Vasopressin V1b receptor) [nM]	EC50 (Vasopressin V1a receptor [1]; read-out: EC50) [nM]	EC50 (Vasopressin V1a receptor [1]; read-out: pEC50 (converted)) [nM]	EC50 (Vasopressin V1a receptor [2]) [nM]	EC50 (Vasopressin V2 receptor [3]; read-out: EC50) [nM]	EC50 (Oxytocin receptor; cho-k1, read-out: EC50) [nM]	EC50 (Oxytocin receptor; read-out: pEC50 (converted)) [nM]	Ratio EC50 (Homo sapiens [4])	Ratio EC50 (Homo sapiens [5])	Ratio EC50 [6]	Efficacy (Vasopressin V2 receptor [7]) [%]	EC50 (Oxytocin receptor; read-out: EC50) [nM]	Efficacy [8] [%]	EC50 (Vasopressin V2 receptor [3]; hek293, read-out: EC50) [nM]	EC50 (Vasopressin V2 receptor [3]; read-out: pEC50 (converted)) [nM]
N=C(N)NCCC[C@H](NC(=O)[C@@H]1CCCN1C(=O)[C@@H]1CSSC[C@H](N)C(=O)N[C@@H](Cc2ccccc2)C(=O)N[C@@H](Cc2ccccc2)C(=O)N[C@@H](CCC(N)=O)C(=O)N[C@@H](CC(N)=O)C(=O)N1)C(=O)NCC(N)=O (H-CFFQNCPRG-NH2; disulfide 1-6)	16	0.07	0.0794	0.15	1.4	–	–	–	–	–	–	–	–	–	–
CC[C@H](C)[C@@H]1NC(=O)[C@H](Cc2ccccc2)NC(=O)[C@@H](N)CSSC[C@@H](C(=O)N2CCC[C@H]2C(=O)N[C@@H](CCN)C(=O)NCC(N)=O)NC(=O)[C@H](CC(N)=O)NC(=O)[C@H](CC(=O)NC)NC1=O (H-CFID(NHMe)NCP[Dab]G-NH2; disulfide 1-6)	8.7	–	–	3.9	5300	> 10000	> 10000	> 2500	2.2	1300	< 70	–	–	–	–
CCNC(=O)CC[C@@H]1NC(=O)[C@H]([C@@H](C)CC)NC(=O)[C@H](Cc2ccccc2)NC(=O)[C@@H](N)CSSC[C@@H](C(=O)N2CCC[C@H]2C(=O)N[C@@H](CCCN)C(=O)NCC(N)=O)NC(=O)[C@H](CC(N)=O)NC1=O (H-CFIE(NHEt)NCP[Orn]G-NH2; disulfide 1-6)	97	–	–	39	2600	> 10000	> 10000	> 250	2.4	66	< 70	–	–	–	–
CC[C@H](C)[C@@H]1NC(=O)[C@H](Cc2ccccc2)NC(=O)[C@@H](N)CSSC[C@@H](C(=O)N2CCC[C@H]2C(=O)N[C@@H](CCCN)C(=O)NCC(N)=O)NC(=O)[C@H](CC(N)=O)NC(=O)[C@H](CCC(=O)NCC(C)C)NC1=O (H-CFIE(NHiBu)NCP[Orn]G-NH2; disulfide 1-6)	150	–	–	21	3000	> 10000	> 10000	> 470	7.1	140	< 70	–	–	–	–
CC[C@H](C)[C@@H]1NC(=O)[C@H](Cc2ccccc2)NC(=O)[C@@H](N)CSSC[C@@H](C(=O)N2CCC[C@H]2C(=O)N[C@@H](CCCNC(C)C)C(=O)NCC(N)=O)NC(=O)[C@H](CC(N)=O)NC(=O)[C@H](CC(N)=O)NC1=O (H-CFINNCP[Orn(iPr)]G-NH2; disulfide 1-6)	250	–	–	1.4	3700	–	–	78	170	2600	< 70	110	< 70	–	–
CC[C@H](C)[C@@H]1NC(=O)[C@H](Cc2ccccc2)NC(=O)[C@@H](N)CSSC[C@@H](C(=O)N2CCC[C@H]2C(=O)N[C@@H](CCN)C(=O)NCC(N)=O)NC(=O)[C@H](CC(N)=O)NC(=O)[C@H](CCC(N)=O)NC1=O (H-CFIQNCP[Dab]G-NH2; disulfide 1-6)	26	–	–	–	73	–	–	18	52	140	–	9.1	< 70	–	–
CC[C@H](C)[C@@H]1NC(=O)[C@H](Cc2ccccc2)NC(=O)[C@@H](N)CSSC[C@@H](C(=O)N2CCC[C@H]2C(=O)N[C@@H](CCCN)C(=O)NCC(N)=O)NC(=O)[C@H](CC(N)=O)NC(=O)[C@H](CCC(N)=O)NC1=O (H-CFIQNCP[Orn]G-NH2; disulfide 1-6)	25	0.12	–	–	155	> 10000	> 10000	–	–	–	–	–	–	–	–
CC[C@H](C)[C@@H]1NC(=O)[C@H](Cc2cccs2)NC(=O)[C@@H](N)CSSC[C@@H](C(=O)N2CCC[C@H]2C(=O)N[C@@H](CCN)C(=O)NCC(N)=O)NC(=O)[C@H](CC(N)=O)NC(=O)[C@H](CCC(N)=O)NC1=O (H-C[2Thi]IQNCP[Dab]G-NH2; disulfide 1-6)	150	–	–	0.54	120	–	–	53	270	220	–	29	< 70	–	–
CC[C@H](C)[C@@H]1NC(=O)C2(CCC2)NC(=O)[C@@H](N)CSSC[C@@H](C(=O)N2CCC[C@H]2C(=O)N[C@@H](CCN)C(=O)NCC(N)=O)NC(=O)[C@H](CC(N)=O)NC(=O)[C@H](CCC(N)=O)NC1=O (H-C[Ac4c]IQNCP[Dab]G-NH2; disulfide 1-6)	64	–	–	0.94	380	–	> 10000	190	68	400	–	180	< 70	–	–
CC[C@H](C)[C@@H]1NC(=O)[C@H](Cc2ccco2)NC(=O)[C@@H](N)CSSC[C@@H](C(=O)N2CCC[C@H]2C(=O)N[C@@H](CCN)C(=O)NCC(N)=O)NC(=O)[C@H](CC(N)=O)NC(=O)[C@H](CC(N)=O)NC1=O (H-C[Ala(2-furyl)]INNCP[Dab]G-NH2; disulfide 1-6)	460	–	–	14	–	–	–	55	32	> 710	–	780	< 70	> 10000	> 10000
CC[C@H](C)[C@@H]1NC(=O)[C@H](CC2CCCC2)NC(=O)[C@@H](N)CSSC[C@@H](C(=O)N2CCC[C@H]2C(=O)N[C@@H](CCN)C(=O)NCC(N)=O)NC(=O)[C@H](CC(N)=O)NC(=O)[C@H](CC(N)=O)NC1=O (H-C[Ala(cPent)]INNCP[Dab]G-NH2; disulfide 1-6)	76	–	–	11	–	> 10000	> 10000	> 900	6.9	> 900	–	–	–	> 10000	> 10000
CC[C@H](C)[C@@H]1NC(=O)[C@H](CC2CCCC2)NC(=O)[C@@H](N)CSSC[C@@H](C(=O)N2CCC[C@H]2C(=O)N[C@@H](CCCN)C(=O)NCC(N)=O)NC(=O)[C@H](CC(N)=O)NC(=O)[C@H](CC(N)=O)NC1=O (H-C[Ala(cPent)]INNCP[Orn]G-NH2; disulfide 1-6)	120	–	–	7.7	–	> 10000	> 10000	> 1200	15	> 1200	–	–	–	> 10000	> 10000
CC[C@H](C)[C@@H]1NC(=O)[C@H](CC2CCCCC2)NC(=O)[C@@H](N)CSSC[C@@H](C(=O)N2CCC[C@H]2C(=O)N[C@@H](CCN)C(=O)NCC(N)=O)NC(=O)[C@H](CC(N)=O)NC(=O)[C@H](CC(N)=O)NC1=O (H-C[Cha]INNCP[Dab]G-NH2; disulfide 1-6)	18	–	–	1.6	–	> 10000	> 10000	> 6200	11	> 6200	–	–	–	> 10000	> 10000
CC[C@H](C)[C@@H]1NC(=O)[C@H](CC2CCCCC2)NC(=O)[C@@H](N)CSSC[C@@H](C(=O)N2CCC[C@H]2C(=O)N[C@@H](CCCN)C(=O)NCC(N)=O)NC(=O)[C@H](CC(N)=O)NC(=O)[C@H](CC(N)=O)NC1=O (H-C[Cha]INNCP[Orn]G-NH2; disulfide 1-6)	140	–	–	3.2	–	> 10000	> 10000	> 3100	43	> 3100	–	–	–	> 10000	> 10000
